From ChEMBL document CHEMBL4376814, “Novel cyclin-dependent kinase 9 (CDK9) inhibitor with suppression of cancer stemness activity against non-small-cell lung cancer” (Eur J Med Chem, 2019)
Activity calls are given as the source filed them. The calls are words filed in the database; no cut-off is given here.

Legend:
[1] = target: Tyrosine-protein kinase HCK (Homo sapiens) (UniProt P08631); assay: Inhibition of recombinant human HCK (230 to 497 residues) at 1 uM using Cdc2 peptide as substrate measured after 40 mins in presence of [gamma33P]ATP by scintillation counting method relative to control
[2] = target: Homeodomain-interacting protein kinase 4 (Homo sapiens) (UniProt Q8NE63); assay: Inhibition of recombinant full-length human HIPK4 at 1 uM using RRRFRPASPLRGPPK as substrate measured after 40 mins in presence of [gamma33P]ATP by scintillation counting method relative to control
[3] = target: Mitogen-activated protein kinase kinase kinase 3 (Homo sapiens) (UniProt Q99759); assay: Inhibition of full-length recombinant human MEKK3 at 1 uM using myelin basic protein as substrate measured after 120 mins in presence of [gamma33P]ATP by scintillation counting method relative to control
Summary of the method: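 Percent inhibition of kinase activity at a single compound concentration, measured by the outsourced Eurofins KinaseProfiler panel. Values are the mean of two independent experiments.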

[4] = system: A549; assay: Inhibition of tumorsphere formation in human A549 cells assessed as decrease in number of spheres at 0.25 to 1 uM after 2 weeks by microscopic analysis; type: functional, cell-based
[5] = target: Misshapen-like kinase 1 (Homo sapiens) (UniProt Q8N4C8); assay: Inhibition of recombinant human MINK (1 to 310 recombinant) at 1 uM using myelin basic protein as substrate measured after 40 mins in presence of [gamma33P]ATP by scintillation counting method relative to control
[6] = target: NT-3 growth factor receptor (Homo sapiens) (UniProt Q16288); assay: Inhibition of recombinant human TrkC (510 to end residues) at 1 uM using GEEPLYWSFPAKKK as substrate measured after 40 mins in presence of [gamma33P]ATP by scintillation counting method relative to control
[7] = target: Cyclin-dependent kinase 9 (Homo sapiens) (UniProt P50750); conditions: A549, 0.25 to 1 uM
[8] = target: Serine/threonine-protein kinase MRCK beta (Homo sapiens) (UniProt Q9Y5S2); assay: Inhibition of recombinant human MRCKbeta (1 to 473 residues) at 1 uM using KKRNRTLTV as substrate measured after 40 mins in presence of [gamma33P]ATP by scintillation counting method relative to control
[9] = target: Serine/threonine-protein kinase MRCK alpha (Homo sapiens) (UniProt Q5VT25); assay: Inhibition of recombinant human MRCKalpha (1 to 473 residues) at 1 uM using KKRNRTLTV as substrate measured after 40 mins in presence of [gamma33P]ATP by scintillation counting method relative to control
[10] = target: Protein kinase C epsilon type (Homo sapiens) (UniProt Q02156); assay: Inhibition of recombinant human PKCepsilon (2 to end residues) at 1 uM using ERMRPRKRQGSVRRRV as substrate measured after 40 mins in presence of [gamma33P]ATP by scintillation counting method relative to control
[11] = target: Dual specificity mitogen-activated protein kinase kinase 7 (Homo sapiens) (UniProt O14733); assay: Inhibition of recombinant human MKK7 (2 to end residues) at 1 uM using unactive JNK1a1 as substrate measured after 40 mins in presence of [gamma33P]ATP by scintillation counting method relative to control
[12] = target: Serine/threonine-protein kinase 26 (Homo sapiens) (UniProt Q9P289); assay: Inhibition of recombinant human MST4 (4 to 304 residues) at 1 uM using RLGRDKYKTLRQIRQ as substrate measured after 40 mins in presence of [gamma33P]ATP by scintillation counting method relative to control
[13] = target: Activin receptor type-1-like (Homo sapiens) (UniProt P37023); assay: Inhibition of recombinant human ALK1 (142 to end residues) at 1 uM using casein as substrate measured after 40 mins in presence of [gamma33P]ATP by scintillation counting method relative to control
[14] = target: Myosin-IIIb (Homo sapiens) (UniProt Q8WXR4); assay: Inhibition of recombinant human MYO3B (1 to 326 residues) at 1 uM using RLGRDKYKTLRQIRQ as substrate measured after 40 mins in presence of [gamma33P]ATP by scintillation counting method relative to control
[15] = target: Activin receptor type-1 (Homo sapiens) (UniProt Q04771); assay: Inhibition of recombinant human ALK2 (147 to end residues) at 1 uM using casein as substrate measured after 40 mins in presence of [gamma33P]ATP by scintillation counting method relative to control
Summary of the method: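 Single-point inhibition at 1 µM was measured in the Eurofins KinaseProfiler panel. Values are the mean of two independent experiments.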

[16] = system: Platelet-derived growth factor receptor alpha (Homo sapiens), P16234 [V561D]; assay: Inhibition of recombinant human PDGFRalpha (550 to end residues) V561D mutant at 1 uM using GGMEDIYFEFMGGKKK as substrate measured after 40 mins in presence of [gamma33P]ATP by scintillation counting method relative to control
[17] = target: Cyclin-dependent kinase 9 (Homo sapiens) (UniProt P50750); conditions: 0.25 to 1 uM
[18] = target: Serine/threonine-protein kinase MARK2 (Homo sapiens) (UniProt Q7KZI7); assay: Inhibition of recombinant full-length human PAR1Balpha at 1 uM using KKKVSRSGLYRSPSMPENLNRPR as substrate measured after 40 mins in presence of [gamma33P]ATP by scintillation counting method relative to control
[19] = system: NCI-H1299; assay: Antitumour activity against human H1299 cells xenografted in Balb/c mouse assessed as inhibition of tumour growth at 20 mg/kg, po administered for 21 days by digital caliper method relative to control; type: functional; conditions: 504 h, read-out: TGI
Summary of the method: (§1)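 Female nude mice, 6-8 weeks old, injected subcutaneously with 1×10^6 H1299 cells (100 µL of a 1×10^7/mL suspension in serum-free medium). At 100-120 mm3, randomized into groups of 5. Dosed orally each day for 21 days with drug dissolved in DMSO, or with vehicle. Caliper measurements and body weight taken every other day. Volume = short²×long×0.5. Growth inhibition based on change in volume relative to vehicle. Tumours weighed at the end.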

[20] = system: NCI-H1299; assay: Antitumour activity against human H1299 cells xenografted in Balb/c mouse assessed as inhibition of tumour growth at 80 mg/kg, po administered for 21 days by digital caliper method relative to control; type: functional; conditions: 504 h, read-out: TGI; summary of the method: as §1
[21] = target: Cyclin-dependent kinase-like 1 (Homo sapiens) (UniProt Q00532); assay: Inhibition of recombinant human CDKL1 (1 to 303 residues) at 1 uM using RRRFRPASPLRGP as substrate measured after 120 mins in presence of [gamma33P]ATP by scintillation counting method relative to control
[22] = target: Calcium/calmodulin-dependent protein kinase type II subunit beta (Homo sapiens) (UniProt Q13554); assay: Inhibition of recombinant human CaMK2 beta (1 to 315 resiudes) at 1 uM using calmodulin as substrate measured after 40 mins in presence of [gamma33P]ATP by scintillation counting method relative to control
Calcium/calmodulin-dependent protein kinase type II subunit beta (Homo sapiens), sequence (Q13554 whole entry): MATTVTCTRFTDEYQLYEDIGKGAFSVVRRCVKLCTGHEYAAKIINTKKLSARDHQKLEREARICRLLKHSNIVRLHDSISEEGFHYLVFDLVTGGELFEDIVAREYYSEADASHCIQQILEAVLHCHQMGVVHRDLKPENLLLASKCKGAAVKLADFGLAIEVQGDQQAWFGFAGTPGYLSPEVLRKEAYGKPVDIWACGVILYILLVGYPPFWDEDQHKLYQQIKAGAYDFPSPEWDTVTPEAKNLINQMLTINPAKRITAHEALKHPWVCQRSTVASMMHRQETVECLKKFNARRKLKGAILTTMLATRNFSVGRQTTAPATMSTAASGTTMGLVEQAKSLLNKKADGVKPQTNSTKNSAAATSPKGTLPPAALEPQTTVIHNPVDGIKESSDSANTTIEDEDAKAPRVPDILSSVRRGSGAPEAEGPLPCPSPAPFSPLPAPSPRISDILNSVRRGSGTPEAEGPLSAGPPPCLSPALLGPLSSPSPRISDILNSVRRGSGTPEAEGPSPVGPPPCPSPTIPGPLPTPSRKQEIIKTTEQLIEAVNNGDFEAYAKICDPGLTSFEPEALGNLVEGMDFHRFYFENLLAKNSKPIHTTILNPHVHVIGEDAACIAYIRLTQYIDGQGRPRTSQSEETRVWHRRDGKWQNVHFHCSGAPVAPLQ

Cyclin-dependent kinase 9 (Homo sapiens), sequence (P50750 whole entry, the tested form may be a part): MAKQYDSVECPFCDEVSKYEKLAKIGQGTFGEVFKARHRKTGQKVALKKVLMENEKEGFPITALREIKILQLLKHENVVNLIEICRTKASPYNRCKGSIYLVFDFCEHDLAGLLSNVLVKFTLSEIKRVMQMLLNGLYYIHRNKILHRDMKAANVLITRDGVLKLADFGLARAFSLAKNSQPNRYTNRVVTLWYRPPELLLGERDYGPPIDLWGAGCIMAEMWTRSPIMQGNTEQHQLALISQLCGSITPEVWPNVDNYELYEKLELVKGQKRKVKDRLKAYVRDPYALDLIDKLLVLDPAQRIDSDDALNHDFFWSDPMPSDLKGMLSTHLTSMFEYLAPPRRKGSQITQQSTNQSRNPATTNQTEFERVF
Serine/threonine-protein kinase 26 (Homo sapiens), sequence (Q9P289 2-416 limits assumed): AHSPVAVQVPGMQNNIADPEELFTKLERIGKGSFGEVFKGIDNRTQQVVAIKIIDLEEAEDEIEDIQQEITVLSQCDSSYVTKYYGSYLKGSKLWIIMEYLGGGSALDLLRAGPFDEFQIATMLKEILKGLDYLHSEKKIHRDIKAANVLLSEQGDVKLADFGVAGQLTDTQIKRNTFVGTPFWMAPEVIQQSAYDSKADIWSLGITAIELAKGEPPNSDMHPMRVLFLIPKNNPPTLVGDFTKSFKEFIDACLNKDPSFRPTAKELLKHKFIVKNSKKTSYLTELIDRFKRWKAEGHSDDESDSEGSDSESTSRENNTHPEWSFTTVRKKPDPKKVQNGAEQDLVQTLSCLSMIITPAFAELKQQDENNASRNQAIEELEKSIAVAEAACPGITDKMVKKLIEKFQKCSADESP
Platelet-derived growth factor receptor alpha (Homo sapiens), P16234 [V561D], sequence (P16234 whole entry V561D): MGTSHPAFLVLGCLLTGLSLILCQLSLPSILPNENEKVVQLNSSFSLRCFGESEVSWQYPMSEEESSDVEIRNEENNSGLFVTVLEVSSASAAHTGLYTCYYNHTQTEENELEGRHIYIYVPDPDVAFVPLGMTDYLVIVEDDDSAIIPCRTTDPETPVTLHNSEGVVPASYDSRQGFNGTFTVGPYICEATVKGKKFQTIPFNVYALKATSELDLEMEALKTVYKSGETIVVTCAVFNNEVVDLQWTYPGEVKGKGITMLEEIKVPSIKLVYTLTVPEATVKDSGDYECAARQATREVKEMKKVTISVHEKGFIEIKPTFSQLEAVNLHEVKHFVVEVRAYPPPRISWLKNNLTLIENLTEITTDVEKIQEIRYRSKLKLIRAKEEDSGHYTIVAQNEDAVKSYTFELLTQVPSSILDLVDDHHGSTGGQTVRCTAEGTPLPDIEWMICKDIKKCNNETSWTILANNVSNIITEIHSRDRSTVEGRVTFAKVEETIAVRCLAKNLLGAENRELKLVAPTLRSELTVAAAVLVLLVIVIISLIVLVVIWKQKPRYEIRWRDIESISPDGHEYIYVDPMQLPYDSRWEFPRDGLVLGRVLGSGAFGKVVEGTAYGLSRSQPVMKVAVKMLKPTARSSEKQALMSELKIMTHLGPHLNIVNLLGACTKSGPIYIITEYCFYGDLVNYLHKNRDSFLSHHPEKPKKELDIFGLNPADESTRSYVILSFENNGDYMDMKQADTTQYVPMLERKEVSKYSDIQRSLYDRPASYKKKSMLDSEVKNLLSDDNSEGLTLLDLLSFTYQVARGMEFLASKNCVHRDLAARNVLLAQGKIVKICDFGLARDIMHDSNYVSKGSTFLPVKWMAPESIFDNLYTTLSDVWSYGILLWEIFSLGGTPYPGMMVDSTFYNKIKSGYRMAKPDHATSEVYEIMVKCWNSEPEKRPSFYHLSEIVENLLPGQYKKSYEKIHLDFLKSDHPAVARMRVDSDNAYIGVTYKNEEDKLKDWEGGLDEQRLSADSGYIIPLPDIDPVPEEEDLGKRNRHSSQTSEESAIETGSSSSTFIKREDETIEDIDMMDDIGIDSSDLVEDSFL
Activin receptor type-1 (Homo sapiens), sequence (Q04771 whole entry): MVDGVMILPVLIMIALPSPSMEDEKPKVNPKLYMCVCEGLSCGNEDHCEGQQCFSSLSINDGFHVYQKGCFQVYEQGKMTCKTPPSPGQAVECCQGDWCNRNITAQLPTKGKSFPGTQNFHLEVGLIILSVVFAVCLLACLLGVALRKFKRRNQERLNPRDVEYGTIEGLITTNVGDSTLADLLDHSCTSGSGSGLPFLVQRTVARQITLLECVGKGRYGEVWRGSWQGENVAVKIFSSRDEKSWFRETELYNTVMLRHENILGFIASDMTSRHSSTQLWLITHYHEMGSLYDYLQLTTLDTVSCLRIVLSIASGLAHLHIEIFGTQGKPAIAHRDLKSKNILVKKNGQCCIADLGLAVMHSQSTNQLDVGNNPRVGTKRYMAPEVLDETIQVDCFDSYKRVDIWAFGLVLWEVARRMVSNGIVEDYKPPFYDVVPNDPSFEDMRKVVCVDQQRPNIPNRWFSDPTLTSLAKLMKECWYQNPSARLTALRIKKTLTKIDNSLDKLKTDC
Cyclin-dependent kinase-like 1 (Homo sapiens), sequence (Q00532 whole entry, the tested form may be a part): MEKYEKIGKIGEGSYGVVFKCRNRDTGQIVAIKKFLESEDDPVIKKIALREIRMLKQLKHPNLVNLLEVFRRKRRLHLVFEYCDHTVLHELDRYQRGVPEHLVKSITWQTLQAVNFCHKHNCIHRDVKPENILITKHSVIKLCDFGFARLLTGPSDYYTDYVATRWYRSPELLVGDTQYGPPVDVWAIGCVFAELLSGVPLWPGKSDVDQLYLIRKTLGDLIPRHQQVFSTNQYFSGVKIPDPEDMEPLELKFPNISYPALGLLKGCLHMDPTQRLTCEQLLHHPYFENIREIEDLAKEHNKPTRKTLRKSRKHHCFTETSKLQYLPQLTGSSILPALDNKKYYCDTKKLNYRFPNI
Protein kinase C epsilon type (Homo sapiens), sequence (Q02156 whole entry): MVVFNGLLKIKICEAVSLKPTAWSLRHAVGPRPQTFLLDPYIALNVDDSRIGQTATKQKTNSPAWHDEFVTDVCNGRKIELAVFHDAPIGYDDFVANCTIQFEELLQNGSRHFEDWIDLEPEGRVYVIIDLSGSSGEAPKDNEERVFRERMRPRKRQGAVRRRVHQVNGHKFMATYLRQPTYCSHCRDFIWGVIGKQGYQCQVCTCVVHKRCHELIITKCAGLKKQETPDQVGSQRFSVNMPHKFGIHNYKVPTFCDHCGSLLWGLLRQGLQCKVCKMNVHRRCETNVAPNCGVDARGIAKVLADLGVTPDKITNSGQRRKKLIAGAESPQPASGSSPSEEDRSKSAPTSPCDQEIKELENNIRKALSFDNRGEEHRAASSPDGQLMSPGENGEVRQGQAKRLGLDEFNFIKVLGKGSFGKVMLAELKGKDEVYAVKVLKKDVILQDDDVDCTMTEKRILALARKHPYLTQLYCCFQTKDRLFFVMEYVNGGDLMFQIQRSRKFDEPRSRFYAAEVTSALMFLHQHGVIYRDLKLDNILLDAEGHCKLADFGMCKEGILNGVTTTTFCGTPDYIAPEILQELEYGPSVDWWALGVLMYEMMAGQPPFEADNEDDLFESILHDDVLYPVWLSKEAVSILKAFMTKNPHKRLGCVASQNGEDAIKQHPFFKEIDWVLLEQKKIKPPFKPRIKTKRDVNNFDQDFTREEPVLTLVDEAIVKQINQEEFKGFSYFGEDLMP
NT-3 growth factor receptor (Homo sapiens), sequence (Q16288 32-839 limits assumed): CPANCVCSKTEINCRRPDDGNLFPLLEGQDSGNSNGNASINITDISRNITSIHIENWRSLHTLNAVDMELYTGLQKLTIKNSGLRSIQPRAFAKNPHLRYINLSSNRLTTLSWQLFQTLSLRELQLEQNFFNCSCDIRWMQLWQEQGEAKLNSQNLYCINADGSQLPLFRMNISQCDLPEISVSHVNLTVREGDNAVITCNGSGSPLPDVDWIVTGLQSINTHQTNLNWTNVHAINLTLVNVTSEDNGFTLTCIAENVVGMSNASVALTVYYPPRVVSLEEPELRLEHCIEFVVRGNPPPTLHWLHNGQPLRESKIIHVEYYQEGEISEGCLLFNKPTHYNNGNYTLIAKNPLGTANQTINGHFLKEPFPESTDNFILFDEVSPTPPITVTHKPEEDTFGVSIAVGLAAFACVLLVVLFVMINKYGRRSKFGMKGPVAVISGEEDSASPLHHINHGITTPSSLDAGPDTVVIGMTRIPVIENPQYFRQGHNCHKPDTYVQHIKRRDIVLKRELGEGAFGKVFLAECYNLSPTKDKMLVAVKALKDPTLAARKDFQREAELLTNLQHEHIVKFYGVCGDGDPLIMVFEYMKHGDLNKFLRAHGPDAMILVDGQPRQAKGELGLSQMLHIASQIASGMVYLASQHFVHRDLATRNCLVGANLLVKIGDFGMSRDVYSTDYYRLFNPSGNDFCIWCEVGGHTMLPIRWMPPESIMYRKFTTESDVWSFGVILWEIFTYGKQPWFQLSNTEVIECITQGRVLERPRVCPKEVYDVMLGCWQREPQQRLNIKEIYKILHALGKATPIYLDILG

## CN(C)C(=O)c1cc2cnc(Nc3ccc(NC(=O)CCCCCCCN=C=S)cc3)nc2n1C1CCCC1
[1]
  inhibition: 9%
[2]
  inhibition: 19%
[3]
  inhibition: 66%
[4]
  Activity: Active
[5]
  inhibition: 39%
[6]
  inhibition: 80%
[7]
  inhibition: Active
[8]
  inhibition: 7%
[9]
  inhibition: -5%
[10]
  inhibition: -3%
[11]
  inhibition: 35%
[12]
  inhibition: 6%
[13]
  inhibition: -5%
[14]
  inhibition: -1%
[15]
  inhibition: 11%
[16]
  inhibition: 90%
[17]
  inhibition: Active
[18]
  inhibition: 2%
[19]
  inhibition in vivo at 20 mg/kg: 62%
[20]
  inhibition in vivo at 80 mg/kg: 94.7%
[21]
  inhibition: 17%
[22]
  inhibition: 29%
